Experimental data reported in ChEMBL document CHEMBL5724801, “EUbOPEN Chemogenomics Library - Multiplex” (2024).
“And” between values parts separate entries of the source, which are not always exact repeats. Identical values can stand only once.

Experiments:
HEK-293T = test: Multiplex assay against HEK293T; assay type: toxicity, cell-based; settings: human
In short: (§1)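 Tubulin, mitochondrial-mass and membrane-permeability phenotypes are per cents of healthy-nucleus cells. Cells were gated by CellPathfinder machine learning into Hoechst high-intensity objects or normal cells, normal cells into healthy, pyknosed or fragmented nuclei, and pyknosed cells into mitotic or apoptotic. Before that, live cells stained at seeding with Hoechst33342, BioTracker Green Microtubule Cytoskeleton Dye, MitoTracker Red and Annexin V Alexa Fluor 680 were imaged on a CQ1 microscope at 37°C and 5% CO2 after compound addition.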

U2OS = test: Multiplex assay against U2OS; assay type: toxicity, cell-based; settings: human; in short: as §1
[1] = 24 h, 10 µM, compound concentration 10 uM
[2] = 48 h, 1 µM, compound concentration 1 uM
[3] = 48 h, 10 µM, compound concentration 10 uM
[4] = 12 h, 1 µM, compound concentration 1 uM
[5] = 12 h, 10 µM, compound concentration 10 uM
[6] = 24 h, 1 µM, compound concentration 1 uM

CCc1cc2cc(NS(=O)(=O)c3ccc(C#N)cc3)ccc2n(CC)c1=O
Population Apoptotic (%) (HEK-293T; [1]): 33% and 63% | Population Fragmented Nuclei (%) (HEK-293T; [1]): 9% and 10% | Population Healthy Nuclei (%) (HEK-293T; [1]): 80% and 73% | Population Hoechst High Intensity Objects (%) (HEK-293T; [1]): 6% and 17% | Population Membrane Permeable-Phenotype (%) (HEK-293T; [1]): 0% and 1% | Population Mitochondria Different-Phenotype (%) (HEK-293T; [1]): 36% and 58% | Population Mitotic Cells (%) (HEK-293T; [1]): 66% and 36% | Population Normal (%) (HEK-293T; [1]): 93% and 82% | Population Pyknosed Nuclei (%) (HEK-293T; [1]): 10% and 16% | Population Tubulin-Different-Phenotype (%) (HEK-293T; [1]): 32% and 29% | Total Cell Count (HEK-293T; [1]): 478 and 332 | Population Apoptotic (%) (HEK-293T; [2]): 30% and 38% | Population Fragmented Nuclei (%) (HEK-293T; [2]): 11% and 14% | Population Healthy Nuclei (%) (HEK-293T; [2]): 81% and 79% | Population Hoechst High Intensity Objects (%) (HEK-293T; [2]): 2% and 4% | Population Membrane Permeable-Phenotype (%) (HEK-293T; [2]): 1% | Population Mitochondria Different-Phenotype (%) (HEK-293T; [2]): 11% and 23% | Population Mitotic Cells (%) (HEK-293T; [2]): 69% and 61% | Population Normal (%) (HEK-293T; [2]): 97% and 95% | Population Pyknosed Nuclei (%) (HEK-293T; [2]): 6% and 5% | Population Tubulin-Different-Phenotype (%) (HEK-293T; [2]): 13% and 12% | Total Cell Count (HEK-293T; [2]): 878 and 608 | Population Apoptotic (%) (HEK-293T; [3]): 26% and 47% | Population Fragmented Nuclei (%) (HEK-293T; [3]): 14% and 16% | Population Healthy Nuclei (%) (HEK-293T; [3]): 78% and 73% | Population Hoechst High Intensity Objects (%) (HEK-293T; [3]): 4% and 10% | Population Membrane Permeable-Phenotype (%) (HEK-293T; [3]): 1% | Population Mitochondria Different-Phenotype (%) (HEK-293T; [3]): 23% and 40% | Population Mitotic Cells (%) (HEK-293T; [3]): 73% and 52% | Population Normal (%) (HEK-293T; [3]): 95% and 89% | Population Pyknosed Nuclei (%) (HEK-293T; [3]): 6% and 9% | Population Tubulin-Different-Phenotype (%) (HEK-293T; [3]): 20% and 23% | Total Cell Count (HEK-293T; [3]): 734 and 383 | Population Apoptotic (%) (U2OS; [4]): 88% and 100% | Population Fragmented Nuclei (%) (U2OS; [4]): 30% and 26% | Population Healthy Nuclei (%) (U2OS; [4]): 60% and 70% | Population Hoechst High Intensity Objects (%) (U2OS; [4]): 3% and 1% | Population Membrane Permeable-Phenotype (%) (U2OS; [4]): 4% and 8% | Population Mitochondria Different-Phenotype (%) (U2OS; [4]): 2% | Population Mitotic Cells (%) (U2OS; [4]): 11% and 0% | Population Normal (%) (U2OS; [4]): 96% and 98% | Population Pyknosed Nuclei (%) (U2OS; [4]): 9% and 3% | Population Tubulin-Different-Phenotype (%) (U2OS; [4]): 2% and 7% | Total Cell Count (U2OS; [4]): 286 and 113 | Population Apoptotic (%) (U2OS; [5]): 66% and 87% | Population Fragmented Nuclei (%) (U2OS; [5]): 28% and 13% | Population Healthy Nuclei (%) (U2OS; [5]): 64% and 80% | Population Hoechst High Intensity Objects (%) (U2OS; [5]): 2% | Population Membrane Permeable-Phenotype (%) (U2OS; [5]): 9% and 6% | Population Mitochondria Different-Phenotype (%) (U2OS; [5]): 3% | Population Mitotic Cells (%) (U2OS; [5]): 33% and 12% | Population Normal (%) (U2OS; [5]): 97% | Population Pyknosed Nuclei (%) (U2OS; [5]): 6% and 5% | Population Tubulin-Different-Phenotype (%) (U2OS; [5]): 4% | Total Cell Count (U2OS; [5]): 220 and 139 | Population Apoptotic (%) (U2OS; [6]): 85% and 88% | Population Fragmented Nuclei (%) (U2OS; [6]): 29% and 16% | Population Healthy Nuclei (%) (U2OS; [6]): 61% and 75% | Population Hoechst High Intensity Objects (%) (U2OS; [6]): 2% and 1% | Population Membrane Permeable-Phenotype (%) (U2OS; [6]): 9% and 7% | Population Mitochondria Different-Phenotype (%) (U2OS; [6]): 2% and 7% | Population Mitotic Cells (%) (U2OS; [6]): 14% and 11% | Population Normal (%) (U2OS; [6]): 97% and 98% | Population Pyknosed Nuclei (%) (U2OS; [6]): 8% and 7% | Population Tubulin-Different-Phenotype (%) (U2OS; [6]): 6% and 3% | Total Cell Count (U2OS; [6]): 335 and 126 | Population Apoptotic (%) (U2OS; [1]): 95% and 80% | Population Fragmented Nuclei (%) (U2OS; [1]): 23% and 14% | Population Healthy Nuclei (%) (U2OS; [1]): 67% and 79% | Population Hoechst High Intensity Objects (%) (U2OS; [1]): 3% | Population Membrane Permeable-Phenotype (%) (U2OS; [1]): 4% and 6% | Population Mitochondria Different-Phenotype (%) (U2OS; [1]): 2% | Population Normal (%) (U2OS; [1]): 96% | Population Pyknosed Nuclei (%) (U2OS; [1]): 9% and 6% | Population Tubulin-Different-Phenotype (%) (U2OS; [1]): 1% and 2% | Total Cell Count (U2OS; [1]): 263 and 159 | Population Apoptotic (%) (U2OS; [2]): 89% and 84% | Population Fragmented Nuclei (%) (U2OS; [2]): 21% and 19% | Population Healthy Nuclei (%) (U2OS; [2]): 70% and 73% | Population Hoechst High Intensity Objects (%) (U2OS; [2]): 2% and 3% | Population Membrane Permeable-Phenotype (%) (U2OS; [2]): 6% | Population Mitochondria Different-Phenotype (%) (U2OS; [2]): 3% and 5% | Population Mitotic Cells (%) (U2OS; [2]): 10% and 15% | Population Normal (%) (U2OS; [2]): 97% and 96% | Population Pyknosed Nuclei (%) (U2OS; [2]): 8% and 6% | Population Tubulin-Different-Phenotype (%) (U2OS; [2]): 2% and 3% | Total Cell Count (U2OS; [2]): 450 and 192 | Population Apoptotic (%) (U2OS; [3]): 88% and 96% | Population Fragmented Nuclei (%) (U2OS; [3]): 18% and 15% | Population Healthy Nuclei (%) (U2OS; [3]): 72% and 73% | Population Hoechst High Intensity Objects (%) (U2OS; [3]): 3% and 2% | Population Membrane Permeable-Phenotype (%) (U2OS; [3]): 6% and 8% | Population Mitochondria Different-Phenotype (%) (U2OS; [3]): 2% and 3% | Population Mitotic Cells (%) (U2OS; [3]): 11% and 3% | Population Normal (%) (U2OS; [3]): 96% and 97% | Population Pyknosed Nuclei (%) (U2OS; [3]): 9% and 11% | Population Tubulin-Different-Phenotype (%) (U2OS; [3]): 3% and 7% | Total Cell Count (U2OS; [3]): 387 and 248
